Measurements published in ChEMBL document CHEMBL1136967, “High-affinity, non-nucleotide-derived competitive antagonists of platelet P2Y12 receptors” (J Med Chem, 2009).

What was measured:
P2Y purinoceptor 12 [1] = target: T1, P2Y purinoceptor 12 (Homo sapiens, UniProt Q9H244); assay: Displacement of [3H]PSB0413 from human platelet P2Y12 receptor
Method in brief: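 Membranes from outdated human blood-bank platelets (4-5 days post-donation), washed, centrifuged, homogenized, stored at -80 °C. 100 µg protein incubated with 5 nM [³H]PSB-0413 in 50 mM Tris-HCl pH 7.4 for 1 h at rt, then filtered over GF/B. Nonspecific binding with 1 mM ADP. Screen at 10 µM. Ki from curves of 6-7 concentrations over 3 log units. At least three experiments in triplicate.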

P2Y purinoceptor 12 [2] = target: T1, P2Y purinoceptor 12; assay: Displacement of [3H]PSB0413 from human platelet P2Y12 receptor at 10 uM
Method in brief: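 Human platelet membranes (100 µg protein) incubated with 5 nM [3H]PSB-0413 and test compound at 10 µM in 50 mM Tris-HCl pH 7.4 for 1 h at rt, then filtered over GF/B. Nonspecific binding defined with 1 mM ADP; result expressed as % inhibition of radioligand binding.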

[3] = Toxicity in po dosed rat; type: organism-based; conditions: in vivo
Homo sapiens [4] = species: Homo sapiens; assay: Selectivity for human platelet P2Y12 receptor over human P2Y1 receptor
Homo sapiens [5] = species: Homo sapiens; assay: Selectivity for human platelet P2Y12 receptor over human P2Y2 receptor
Homo sapiens [6] = species: Homo sapiens; assay: Selectivity for human platelet P2Y12 receptor over human P2Y4 receptor
Homo sapiens [7] = species: Homo sapiens; assay: Selectivity for human platelet P2Y12 receptor over human P2X2 receptor
Homo sapiens [8] = species: Homo sapiens; assay: Selectivity for human platelet P2Y12 receptor over human P2X4 receptor
P2Y purinoceptor 12 [9] = target: T1, P2Y purinoceptor 12; assay: Antagonist activity at P2Y12 receptor expressed in human astrocytoma cells assessed as right shift of concentration response curve; type: functional, cell-based
[10] = Cytotoxicity against human 1321N1 cells after 72 hrs to 144 hrs by MTT assay; type: functional, cell-based
Method in brief: (§1)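 Cells grown in DMEM with 10% fetal calf serum, penicillin and streptomycin at 37 °C, 5% CO₂. Seeded at 2000 cells/well, 24 h, then medium renewed and compounds added (DMSO stocks; final DMSO 1%) at 0.1, 1 and 100 µM, or full dose-inhibition curves. Exposure 72-144 h. MTT 1 h, crystals dissolved in DMSO, absorbance 570 nm (reference 690 nm). Viability relative to 1% DMSO wells. Triplicates, 3-8 experiments.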

[11] = Cytotoxicity against human 1539 cells after 72 hrs to 144 hrs by MTT assay; type: functional, cell-based; method in brief: as §1
[12] = Cytotoxicity against human 1321N1 cells at 0.1 uM after 72 hrs to 144 hrs by MTT assay; type: functional
Method in brief: (§2)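 1321N1 astrocytoma and 1539 melanoma cells grown in DMEM with 10% FCS and penicillin/streptomycin at 37 °C, 5% CO2. Seeded at 2000 cells/well for 24 h, then medium replaced and compound added from 10 mM DMSO stocks (final DMSO 1%). Incubation 72-144 h, then MTT (5 mg/mL stock) for 1 h. Formazan dissolved in DMSO, A570 read against 690 nm reference. Viability relative to 1% DMSO wells; triplicates, 3-8 experiments.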

[13] = Cytotoxicity against human 1321N1 cells at 1 uM after 72 hrs to 144 hrs by MTT assay; type: functional; method in brief: as §2
[14] = Cytotoxicity against human 1321N1 cells at 100 uM after 72 hrs to 144 hrs by MTT assay; type: functional; method in brief: as §2
[15] = Cytotoxicity against human 1539 cells at 0.1 uM after 72 hrs to 144 hrs by MTT assay; type: functional; method in brief: as §2
[16] = Cytotoxicity against human 1539 cells at 1 uM after 72 hrs to 144 hrs by MTT assay; type: functional; method in brief: as §2
[17] = Cytotoxicity against human 1539 cells at 100 uM after 72 hrs to 144 hrs by MTT assay; type: functional; method in brief: as §2

T1 sequence (Q9H244 whole entry): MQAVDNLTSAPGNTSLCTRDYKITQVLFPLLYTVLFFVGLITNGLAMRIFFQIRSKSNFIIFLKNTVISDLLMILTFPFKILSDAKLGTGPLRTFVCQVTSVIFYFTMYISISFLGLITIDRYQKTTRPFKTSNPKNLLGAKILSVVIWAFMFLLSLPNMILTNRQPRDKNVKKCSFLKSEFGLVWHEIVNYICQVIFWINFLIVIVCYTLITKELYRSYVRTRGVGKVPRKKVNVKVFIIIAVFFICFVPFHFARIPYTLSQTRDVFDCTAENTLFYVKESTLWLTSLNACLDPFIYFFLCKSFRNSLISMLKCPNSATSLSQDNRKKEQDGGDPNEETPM

Cc1cc(C)c(Nc2cc(S(=O)(=O)O)c(N)c3c2C(=O)c2ccccc2C3=O)c(C)c1 [ACID BLUE 129]
Ki (P2Y purinoceptor 12 [1]): > 10 µM | inhibition (P2Y purinoceptor 12 [2]): 30%

Nc1ccc(Nc2cc(S(=O)(=O)O)c(N)c3c2C(=O)c2ccccc2C3=O)cc1
Ki (P2Y purinoceptor 12 [1]): > 10 µM | inhibition (P2Y purinoceptor 12 [2]): 30%

Nc1ccccc1Nc1cc(S(=O)(=O)O)c(N)c2c1C(=O)c1ccccc1C2=O
Ki (P2Y purinoceptor 12 [1]): > 10 µM | inhibition (P2Y purinoceptor 12 [2]): 37%

Cc1cc(O)c2c(c1)C(=O)c1cc(O[C@@H]3O[C@@H](C)[C@H](O)[C@@H](O)[C@H]3O)cc(O)c1C2=O [FRANGULIN A]
Ki (P2Y purinoceptor 12 [1]): > 10 µM | inhibition (P2Y purinoceptor 12 [2]): 4%

Nc1c(S(=O)(=O)O)cc(NCc2ccccc2)c2c1C(=O)c1ccccc1C2=O
Ki (P2Y purinoceptor 12 [1]): > 10 µM | inhibition (P2Y purinoceptor 12 [2]): 11%

O=C1c2c(O)ccc(O)c2C(=O)c2c(NCCNCCO)ccc(NCCNCCO)c21 [MITOXANTRONE]
Ki (P2Y purinoceptor 12 [1]): > 10 µM

Cc1cc(O)c2c(c1)Cc1cc(O)cc(O)c1C2=O [EMODIN ANTHRONE]
Ki (P2Y purinoceptor 12 [1]): > 10 µM | inhibition (P2Y purinoceptor 12 [2]): 1%

Nc1c(S(=O)(=O)O)cc(Nc2ccc(Nc3ccccc3)c(C(=O)O)c2)c2c1C(=O)c1ccccc1C2=O
Ki (P2Y purinoceptor 12 [1]): 0.021 µM

Nc1ccc(-c2ccc(N)c3c2C(=O)c2ccccc2C3=O)c2c1C(=O)c1ccccc1C2=O
LD50 [3]: > 5000 mg/kg

Nc1c(S(=O)(=O)O)cc(Nc2ccc(Nc3ncccn3)cc2)c2c1C(=O)c1ccccc1C2=O
Ki (P2Y purinoceptor 12 [1]): 10 µM | inhibition (P2Y purinoceptor 12 [2]): 57%

Nc1c(S(=O)(=O)O)cc(Nc2ccc(Nc3ncccn3)c(S(=O)(=O)O)c2)c2c1C(=O)c1ccccc1C2=O
fold change (FC) (Homo sapiens [4]): 100 | fold change (FC) (Homo sapiens [5]): 100 | fold change (FC) (Homo sapiens [6]): 100 | fold change (FC) (Homo sapiens [7]): 100 | fold change (FC) (Homo sapiens [8]): 100

Nc1c(S(=O)(=O)O)cc(Nc2ccc(O)cc2)c2c1C(=O)c1ccccc1C2=O
Ki (P2Y purinoceptor 12 [1]): 10 µM | inhibition (P2Y purinoceptor 12 [2]): 50%

Cc1cc(O)c2c(c1)C(=O)c1cc(O[C@@H]3OC[C@](O)(CO)[C@H]3O)cc(O)c1C2=O [FRANGULIN B]
Ki (P2Y purinoceptor 12 [1]): > 10 µM | inhibition (P2Y purinoceptor 12 [2]): 4%

Cc1cc(O)c2c(c1)C(=O)c1cc(O)cc(O)c1C2=O [EMODIN]
Ki (P2Y purinoceptor 12 [1]): > 10 µM | inhibition (P2Y purinoceptor 12 [2]): 5%

Cc1cc(O)c2c(c1)C(=O)c1cccc(O)c1C2=O [CHRYSOPHANOL]
Ki (P2Y purinoceptor 12 [1]): > 10 µM | inhibition (P2Y purinoceptor 12 [2]): 13%

Cc1cc(C)c(Nc2cc(S(=O)(=O)O)c(N)c3c2C(=O)c2ccccc2C3=O)c(C)c1N
Ki (P2Y purinoceptor 12 [1]): > 10 µM | inhibition (P2Y purinoceptor 12 [2]): 35%

CC(=O)Nc1ccc(Nc2cc(S(=O)(=O)O)c(N)c3c2C(=O)c2ccccc2C3=O)cc1
Ki (P2Y purinoceptor 12 [1]): > 10 µM | inhibition (P2Y purinoceptor 12 [2]): 4%

CN(C)[C@@H]1C(O)=C(C(N)=O)C(=O)[C@@]2(O)C(O)=C3C(=O)c4c(O)cccc4[C@@](C)(O)[C@H]3C[C@@H]12 [TETRACYCLINE]
Ki (P2Y purinoceptor 12 [1]): > 10 µM | inhibition (P2Y purinoceptor 12 [2]): 2%

Nc1c(S(=O)(=O)O)cc(Nc2ccccc2O)c2c1C(=O)c1ccccc1C2=O
Ki (P2Y purinoceptor 12 [1]): 10 µM | inhibition (P2Y purinoceptor 12 [2]): 45%

Nc1c(S(=O)(=O)O)cc(Nc2cccc([N+](=O)[O-])c2)c2c1C(=O)c1ccccc1C2=O
Ki (P2Y purinoceptor 12 [1]): > 10 µM | inhibition (P2Y purinoceptor 12 [2]): 17%

O=C1c2cccc(O)c2C(=O)c2c(O)cc(CO)cc21 [ALOE-EMODIN]
Ki (P2Y purinoceptor 12 [1]): > 10 µM | inhibition (P2Y purinoceptor 12 [2]): 2%

Nc1c(S(=O)(=O)O)cc(Nc2ccc(Nc3ccccc3)c(S(=O)(=O)O)c2)c2c1C(=O)c1ccccc1C2=O
Kb (P2Y purinoceptor 12 [9]): 0.0004 µM | pKb (P2Y purinoceptor 12 [9]): 9.4

COC(=O)c1cc(O)c2c(c1)C(=O)c1cccc(O)c1C2=O [RHEIN METHYLESTER]
Ki (P2Y purinoceptor 12 [1]): > 10 µM | inhibition (P2Y purinoceptor 12 [2]): 2%

COc1cc(O)c2c(c1)C(=O)c1cc(C)cc(O)c1C2=O [PHYSCION]
Ki (P2Y purinoceptor 12 [1]): > 10 µM | inhibition (P2Y purinoceptor 12 [2]): 7%

COc1ccc(CCNc2cc(S(=O)(=O)O)c(N)c3c2C(=O)c2ccccc2C3=O)cc1OC
Ki (P2Y purinoceptor 12 [1]): > 10 µM | inhibition (P2Y purinoceptor 12 [2]): 23%

Nc1c(S(=O)(=O)O)cc(NCCc2ccccc2)c2c1C(=O)c1ccccc1C2=O
Ki (P2Y purinoceptor 12 [1]): > 10 µM | inhibition (P2Y purinoceptor 12 [2]): 16%

O=C1c2c(O)cccc2C([C@@H]2O[C@H](CO)[C@@H](O)[C@H](O)[C@H]2O)c2cc(CO)cc(O)c21 (some centres undefined) [ALOIN]
Ki (P2Y purinoceptor 12 [1]): > 10 µM | inhibition (P2Y purinoceptor 12 [2]): 2%

COc1cccc2c1C(=O)c1c(O)c3c(c(O)c1C2=O)C[C@@](O)(C(=O)CO)C[C@@H]3O[C@H]1C[C@H](N)[C@H](O)[C@H](C)O1 [DOXORUBICIN]
Ki (P2Y purinoceptor 12 [1]): > 10 µM | inhibition (P2Y purinoceptor 12 [2]): 7%

O=c1[nH]cc(F)c(=O)[nH]1 [FLUOROURACIL]
EC50 [10]: 53.2 µM | EC50 [11]: 5.71 µM

CN(C)[C@@H]1C(O)=C(C(N)=O)C(=O)[C@@]2(O)C(O)=C3C(=O)c4c(O)ccc(Cl)c4[C@@](C)(O)[C@H]3C[C@@H]12 [CHLORTETRACYCLINE]
Ki (P2Y purinoceptor 12 [1]): > 10 µM | inhibition (P2Y purinoceptor 12 [2]): 6%

Nc1c(S(=O)(=O)[O-])cc(Nc2ccc(Cl)cc2)c2c1C(=O)c1ccccc1C2=O.[Na+]
Activity [12]: 117% | Activity [13]: 116% | Activity [14]: 120% | Activity [15]: 99% | Activity [16]: 95% | Activity [17]: 129%

Nc1c(S(=O)(=O)[O-])cc(Nc2cccc3ccccc23)c2c1C(=O)c1ccccc1C2=O.[Na+]
Activity [12]: 114% | Ki (P2Y purinoceptor 12 [1]): > 10 µM | inhibition (P2Y purinoceptor 12 [2]): 25% | Activity [13]: 126% | Activity [14]: 116% | Activity [15]: 96% | Activity [16]: 95% | Activity [17]: 89%
